Measurements taken from ChEMBL document CHEMBL1687834, “Identification and characterization of persistent intracellular human immunodeficiency virus type 1 integrase strand transfer inhibitor activity” (Antimicrob Agents Chemother, 2011).
Activity calls are given as the source filed them. The calls are words filed in the database; no cut-off is given here.

Assays:
[1] = tested on: Human immunodeficiency virus 1; experiment: Antiviral activity against single-round HIV1 NLX.Lux-R harboring inactivating mutations in env, vpr and carries firefly luciferase gene in place of nef infected in human HeLa-T4 cells assessed as luciferase activity after 48 hrs […]; type: functional, organism-based; settings: Human immunodeficiency virus 1, HeLaT4, 48 h
Summary of the method: (§1)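 HeLa-T4 cells infected in duplicate for 2 h with 105 RT-cpm VSV-G-pseudotyped HIV-Luc (MOI ~0.01) with serial drug dilutions, washed and re-fed with the same drug. Luciferase normalized to total protein at 48 h, minus matched integrase-mutant N/N-Luc background. EC50/EC95 by GROWTH fit, ≥3 experiments; CC50 by WST-1 on HeLa-T4; SI = CC50/EC50.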

[2] = Cytotoxicity against human HeLaT4 cells by WST-1 assay; type: cell-based
Summary of the method: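 HeLa-T4 cells grown in DMEM with 10% FBS, 100 IU/ml penicillin and 100 μg/ml streptomycin; drug cytotoxicity measured by WST-1 read-out, with drugs tested up to 100 μM; 50% cytotoxic concentration (CC50) reported.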

[3] = Selectivity index, ratio of CC50 for human HeLa-T4 cells to EC50 for single-round HIV1 NLX.Lux-R harboring inactivating mutations in env, vpr and carries firefly luciferase gene in place of nef; type: toxicity, cell-based; settings: read-out: Ratio CC50/EC50; summary of the method: as §1
[4] = tested on: Human immunodeficiency virus 1; experiment: Antiviral activity against single-round HIV1 NLX.Lux-R harboring inactivating mutations in env, vpr and carries firefly luciferase gene in place of nef infected in human HeLa-T4 cells assessed as inhibition of 2 mins magnetic nanopartials-medated infectivity after 48 hrs luciferase assay; type: functional, organism-based; settings: for EC50: Human immunodeficiency virus 1, HeLaT4
Summary of the method: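 HeLa-T4 cells infected with virus dialysed against HS buffer (pH 7.3, 24 h, 4°C), plus 1.5% FBS, preincubated 5 min with 0.5 mg/ml magnetite nanoparticles. Added at 1:13 (vol/vol) final, 2 min under ~1 T, washed three or four times. Incubated at 37°C; luciferase read at 48 h.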

[5] = tested on: Human immunodeficiency virus 1; experiment: Antiviral activity against HIV1 NL4-3.Luc assessed as infectivity using human MDM pretreated for 24 hrs followed by exposed to virus after compound washout measured after 2 to 3 days by luciferase assay; type: functional, organism-based
[6] = tested on: Human immunodeficiency virus 1; experiment: Antiviral activity against HIV1 NL4-3.Luc assessed as infectivity using human PBMC pretreated for 24 hrs followed by exposed to virus after compound washout measured after 2 to 3 days by luciferase assay; type: functional, organism-based
[7] = tested on: Human immunodeficiency virus 1; experiment: Antiviral activity against single-round HIV1 NLX.Lux-R harboring inactivating mutations in env, vpr and carries firefly luciferase gene in place of nef infected in human HeLa-T4 cells assessed as time required to 50% inhibition of infection at 10 times EC95 by time-of-addition assay; type: functional
Summary of the method: (§2)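 Time-of-addition: drug at 10× or 100× EC95 added to HIV-Luc-infected HeLa-T4 cultures at set times after infection. Lysis at 48 h; luciferase as percent of no-drug cells. The time giving 50% inhibition versus the no-drug control was read from the curves.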

[8] = tested on: Human immunodeficiency virus 1; experiment: Antiviral activity against single-round HIV1 NLX.Lux-R harboring inactivating mutations in env, vpr and carries firefly luciferase gene in place of nef infected in human HeLa-T4 cells assessed as time required to cause 50% loss in compound potency at 10 times EC95 by time-of-addition assay; type: functional; summary of the method: as §2
[9] = tested on: Human immunodeficiency virus 1; experiment: Antiviral activity against single-round HIV1 NLX.Lux-R harboring inactivating mutations in env, vpr and carries firefly luciferase gene in place of nef infected in human HeLa-T4 cells assessed as time required to 50% inhibition of infection at 100 times EC95 by time-of-addition assay; type: functional; summary of the method: as §2
[10] = tested on: Human immunodeficiency virus 1; experiment: (§3) Antiviral activity against single-round HIV1 NLX.Lux-R harboring inactivating mutations in env, vpr and carries firefly luciferase gene in place of nef assessed as level of infection using human HeLaT4 cells pretreated at 100 time EC95 for 24 hrs followed by exposed to virus after 12 hrs of 3 times compound washout relative to untreated control cells; type: functional, organism-based
Summary of the method: (§4)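 HeLa-T4 cells pretreated 24 h with 100× EC95 drug, washed three times, then infected with VSV-G-pseudotyped HIV-Luc at 0, 2, 4, 8 or 12 h after washing. Virus removed by three washes at 2 h; lysis at 48 h. Luciferase normalized to protein, percent of no-drug control, Student's t test. Washout EC50 from immediate infection; ratio to standard EC50; ≥3 experiments in duplicate.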

[11] = tested on: Human immunodeficiency virus 1; experiment: (§5) Antiviral activity against single-round HIV1 NLX.Lux-R harboring inactivating mutations in env, vpr and carries firefly luciferase gene in place of nef assessed as level of infection using human HeLaT4 cells pretreated for 24 hrs followed by exposed to virus immediately after 3 times compound washout; type: functional, organism-based; settings: Human immunodeficiency virus 1, HeLaT4; summary of the method: as §4
[12] = tested on: Human immunodeficiency virus 1; experiment: as §5, with “Ratio of EC50 for” for “Antiviral activity against”, “washout to standard EC50 for HIV1 NLX.Lux-R” for “washout”; type: functional; summary of the method: as §4
[13] = tested on: Human immunodeficiency virus 1; experiment: (§6) Antiviral activity against single-round HIV1 NLX.Lux-R harboring inactivating mutations in env, vpr and carries firefly luciferase gene in place of nef assessed as suppression of 2 mins magnetic nanopartials-medated residual infection in human HeLaT4 cells treated at 100 time EC95 for 1 measured after 11 hrs of 3 times compound washout and rewashed 48 hrs post infection by time-of-addition pulse assay relative to untreated control; type: functional
Summary of the method: (§7)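 Pulse time-of-addition: dialysed virus preincubated with magnetite nanoparticles, added to HeLa-T4 cells, 2 min under ~1 T magnetic field, then washed. At set times after infection, cells pulsed 1 h with 100× EC95 drug, washed three times and cultured drug-free. Lysis at 48 h postinfection; luciferase given as percent of no-drug control.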

[14] = tested on: Human immunodeficiency virus 1; experiment: (§8) Antiviral activity against single-round HIV1 NLX.Lux-R harboring inactivating mutations in env, vpr and carries firefly luciferase gene in place of nef assessed as level of 2 mins magnetic nanopartials-medated infection in human HeLaT4 cells treated for 1 measured after of 3 times compound washout and rewashed 48 hrs post infection by time-of-addition pulse assay; type: functional; summary of the method: as §7
[15] = tested on: Human immunodeficiency virus 1; experiment: Antiviral activity against HIV1 NL4-3.Luc in human PBMC assessed as infectivity treated for 24 hrs by luciferase assay; type: functional, organism-based; settings: Human immunodeficiency virus 1, 24 h
[16] = tested on: Human immunodeficiency virus 1; experiment: Antiviral activity against HIV1 NL4-3.Luc in human MDM assessed as infectivity treated for 24 hrs by luciferase assay; type: functional, organism-based; settings: Human immunodeficiency virus 1, 24 h
[17] = tested on: Human immunodeficiency virus 1; experiment: Ratio of EC50 for HIV1 NL4-3.Luc assessed as infectivity using human PBMC pretreated for 24 hrs followed by exposed to virus after compound washout to standard EC50 for HIV1 NL4-3.Luc; type: functional
[18] = tested on: Human immunodeficiency virus 1; experiment: Ratio of EC50 for HIV1 NL4-3.Luc assessed as infectivity using human MDM pretreated for 24 hrs followed by exposed to virus after compound washout to standard EC50 for HIV1 NL4-3.Luc; type: functional
[19] = Drug uptake in human HeLaT4 cells assessed as compound persist measured after 3 times washout at 100 time EC95 for HIV1 for 24 hrs; type: ADME, cell-based; settings: helat4, 24 h; summary of the method: as §4
[20] = tested on: Human immunodeficiency virus 1; experiment: as §3, with “virus immediately” for “virus”, “after” for “after 12 hrs of”; type: functional; summary of the method: as §4
[21] = tested on: Human immunodeficiency virus 1; experiment: as §6, with “level” for “suppression”, “nanopartials-medated” for “nanopartials-medated residual”, “3” for “11”, “control at 4 hr time point” for “control”; type: functional; summary of the method: as §7
[22] = tested on: Human immunodeficiency virus 1; experiment: as §3, with “2 to 4” for “12”; type: functional; summary of the method: as §4
[23] = tested on: Human immunodeficiency virus 1; experiment: as §8, with “nanopartials-medated residual” for “nanopartials-medated”, “treated at 100 time EC95” for “treated”, “after 3 hrs” for “after”; type: functional; summary of the method: as §7
[24] = tested on: Human immunodeficiency virus 1; experiment: as §3, with “8” for “12”; type: functional, organism-based; summary of the method: as §4

SMILES | EC50 [1] [nM] | EC95 [1] [nM] | CC50 [2] [nM] | selectivity ratio [3] | Activity [4] | EC50 [4] [nM] | EC50 [5] [nM] | EC50 [6] [nM] | Time [7] [h] | Time [8] [h] | EC50 [11] [nM] | Ratio EC50 [12] | EC50 [15] [nM] | EC95 [15] [nM] | EC50 [16] [nM] | EC95 [16] [nM] | Ratio EC50 [17] | Ratio EC50 [18] | Drug uptake [19] | Activity [20] | further results
O=C1Nc2ccc(Cl)cc2[C@@](C#CC2CC2)(C(F)(F)F)O1 [EFAVIRENZ] | 1.1 | 8 | 35000 | 31800 | Dose-dependent effect | 1000 |  |  |  |  |  |  |  |  |  |  |  |  |  |  | 
COc1cc2c(cc1Cc1cccc(Cl)c1F)c(=O)c(C(=O)O)cn2[C@H](CO)C(C)C [ELVITEGRAVIR] | 2.9 | 37 | 34000 | 11700 | Dose-dependent effect | 3400 | 25 | 36 | 10.1 | 11.1 | 60 | 20.7 | 0.3 | 7.4 | 0.5 | 8.2 | 120 | 50 |  |  | Time [9]: 11.3 h; Activity [10]: Active; fold change (FC) [13]: 2; EC98.6 [14]: 75 nM
Cc1ccnc2c1NC(=O)c1cccnc1N2C1CC1 [NEVIRAPINE] | 73 | 680 | > 100000 | > 1370 |  |  | > 100000 | > 100000 |  | 7.2 | > 100000 | >1370 | 41 | 690 | 27 | 640 | >2439 | >3703 | Not Active | inactive | Activity [21]: 23%
Cc1nnc(C(=O)NC(C)(C)c2nc(C(=O)NCc3ccc(F)cc3)c(O)c(=O)n2C)o1 [RALTEGRAVIR] | 77 | 810 | > 100000 | > 1300 |  |  | 4900 | 3300 | 10.5 | 10.2 | 4600 | 547.6 | 2.4 | 48 | 4.3 | 80 | 1375 | 1140 |  | 19% | Time [9]: 12.7 h; Activity [22]: 50%; Activity [23]: 9%; fold change (FC) [13]: 2; EC91 ([14]; Human immunodeficiency virus 1, HeLaT4): 0.073 µM
CC(C)OC(=O)OCOP(=O)(CO[C@H](C)Cn1cnc2c(N)ncnc21)OCOC(=O)OC(C)C.O=C(O)/C=C/C(=O)O [TENOFOVIR DISOPROXIL FUMARATE] | 2.9 | 37 | 34000 | 11700 |  |  | 34 | 55 |  |  | 120 | 4 | 46 | 720 | 28 | 520 | 1.2 | 1.2 | Active |  | Activity [10]: Active; EC99.6 [14]: 0.95 µM
Cc1cn([C@H]2C[C@H](N=[N+]=[N-])[C@@H](CO)O2)c(=O)[nH]c1=O [ZIDOVUDINE] | 8.4 | 90 | > 100000 | > 11900 |  |  |  |  |  | 4.8 | 4600 | 59.7 |  |  |  |  |  |  | Active | 18% | Activity [22]: 40%; Activity [24]: inactive
